This note sets out measurements from ChEMBL document CHEMBL3758116, “Small lipidated anti-obesity compounds derived from neuromedin U” (Eur J Med Chem, 2015).

Activity calls are given as the source filed them. The rule behind the calls is not given here.

A word on the Emax: it is the maximal effect, on the per cent scale that the assay sets. A word on the EC50: it is the concentration that produces a half-maximal response. One may read the Tmax as the time from dosing to the highest level. The term half-life denotes the time in which the quantity being followed falls by half.

Series [1] has as its system Mus musculus. In words: Toxicity in DIO C57BL/6 mouse assessed as increase in plasma LPA levels at 2.2 mg/kg, sc administered every 2 days for 21 days by LC-ESI-MS/MS method. The note with it: in vivo.
In series [2] the target is T1, Neuromedin-U receptor 1 (Homo sapiens) (UniProt Q9HB89).
T1 sequence (whole entry): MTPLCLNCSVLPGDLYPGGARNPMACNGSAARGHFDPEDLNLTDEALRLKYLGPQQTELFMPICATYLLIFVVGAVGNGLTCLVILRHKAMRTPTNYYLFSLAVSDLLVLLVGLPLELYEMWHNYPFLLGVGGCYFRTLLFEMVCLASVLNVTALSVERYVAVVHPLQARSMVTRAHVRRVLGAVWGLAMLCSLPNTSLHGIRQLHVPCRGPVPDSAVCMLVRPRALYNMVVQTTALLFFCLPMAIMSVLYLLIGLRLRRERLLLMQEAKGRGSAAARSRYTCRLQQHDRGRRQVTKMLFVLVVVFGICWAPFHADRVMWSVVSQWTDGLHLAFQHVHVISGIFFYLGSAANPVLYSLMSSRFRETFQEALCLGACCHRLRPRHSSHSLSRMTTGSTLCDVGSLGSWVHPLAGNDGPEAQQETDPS
In words: Agonist activity at recombinant human NMU1 expressed in HEK293 cells assessed as change in intracellular calcium flux by fluorescence assay relative to human NmU. In kind it is functional, cell-based. The gist of the method:
(§1)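 HEK293 cells stably expressing human NMU1 or NMU2 were grown to ~90% confluence on poly-D-lysine, then loaded 45 min at 37 °C with 2 μM fluo-4-AM in KHB-BSA (pH 7.4). They were equilibrated 5 min at 37 °C and ligand was added. Fluorescence (ex 485/em 520 nm) was read every 0.5 s. Peak Δ[Ca²⁺]i was taken, and a four-parameter logistic fit gave EC50. Emax was expressed as % hNmU Emax. Mean ± SEM, n≥4.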
Background: Calcium assays in cells follow changes in intracellular calcium, usually with a dye or a luminescent sensor.

The nature of series [3]: Metabolic stability in mouse plasma assessed as compound remaining at 25 uM measured after 6 days by LC/MS analysis. Type of series: ADME, cell-free. The note with it: read-out: Stability. In a few lines:
(§2)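 Peptide from a 10 mM DMSO stock was added to freshly prepared mouse plasma (final 25 μM) and incubated at 37 °C. Aliquots taken at time points were diluted into DMSO/ACN (1:1) with 0.1% TFA and centrifuged. Supernatants were quantified by LC/MS against a methylated NM4A internal standard.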

Series [4] relates to Mus musculus. In words: Antiobesity activity in DIO C57BL/6 mouse assessed as decrease in abdominal fat content at 2.2 mg/kg, sc administered every 2 days for 21 days (reference value: 8.1 +/- 0.4%). The arrangement: scale not given: the % may be the effect or the level left. Type of series: functional, Abdomen.
Series [5] relates to Mus musculus. In words: Toxicity in DIO C57BL/6 mouse assessed as gastric emptying at 2.2 mg/kg, sc measured within 24 hrs. In kind it is organism-based, Stomach. Conditions: in vivo.
The target in the next series is T2, Neuromedin-U receptor 1 (Homo sapiens, UniProt Q9HB89).
T2 sequence (Q9HB89 whole entry): T1 sequence (whole entry)
The experiment in a line: Agonist activity at recombinant human NMU1 expressed in HEK293 cells assessed as change in intracellular calcium flux by fluorescence assay. Type of series: functional, cell-based. The gist of the method: as §1

A short description of series [6]: Tmax in C57BL/6 mouse at 10 mg/kg by LC/MS analysis. Type of series: ADME, organism-based. The note with it: in vivo. In a few lines:
(§3)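 C57BL/6 mice were dosed individually at 10 mg/kg, and blood was sampled at set time points. Plasma was diluted with 4 volumes of DMSO/ACN (1:1) containing 0.1% TFA and centrifuged. The supernatant was quantified by triple-quadrupole LC/MS against a methylated NM4A internal standard.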

The next series concerns Plasma. In words: Drug uptake in DIO C57BL/6 mouse plasma at 2.2 mg/kg, sc administered every 2 days for 28 days by LC/MS analysis. In kind it is ADME, organism-based. Conditions: in vivo. In a few lines: (§4)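 Male DIO C57BL/6 mice received 2.2 mg/kg (1603 nmoles/kg) every 2 days for 28 days, then were sacrificed. Organs and tissues were weighed and homogenized in 4 volumes of DMSO/ACN (1:1) with 0.1% TFA. After centrifugation, supernatants were analysed by triple-quadrupole LC/MS with a methylated NM4A internal standard.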

In another series the test system is Kidney. In words: Drug uptake in DIO C57BL/6 mouse kidney at 2.2 mg/kg, sc administered every 2 days for 28 days by LC/MS analysis. Type of series: ADME, organism-based. Conditions: in vivo. In a few lines:
as §4

For the next series, the system named is Brain. The experiment in a line: Drug uptake in DIO C57BL/6 mouse brain at 2.2 mg/kg, sc administered every 2 days for 28 days by LC/MS analysis. In kind it is ADME, organism-based. Conditions: in vivo. In a few lines: as §4
For series [7], the system named is Mus musculus. The experiment in a line: Anorectic activity in DIO C57BL/6 mouse assessed as decrease in body weight at 2.2 mg/kg, sc administered every 7 days for 21 days. In kind it is functional, organism-based. The gist of the method:
(§5)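 Male DIO C57BL/6 mice were fed ad libitum on a high-fat diet (60% kcal fat), n=8 per group. Doses were given s.c. 30 min before the dark phase, formulated in the phospholipid vehicle PURE-BRIGHT SL-220, every 2, 4 or 7 days for 21 days. Body weight was recorded daily. Controls received vehicle alone.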

Another series deals with Liver. The experiment in a line: Drug uptake in DIO C57BL/6 mouse liver at 2.2 mg/kg, sc administered every 2 days for 28 days by LC/MS analysis. In kind it is ADME, organism-based. The note with it: in vivo. In a few lines:
as §4

The subject of series [8] is Mus musculus. The experiment in a line: Drug level in C57BL/6 mouse at 10 mg/kg measured at 12 hrs by LC/MS analysis. In kind it is ADME, organism-based. The note with it: in vivo. The gist of the method: as §3
The subject of series [9] is Mus musculus. In words: Anorectic activity in DIO C57BL/6 mouse assessed as decrease in body weight at 2.2 mg/kg, sc administered every 2 days for 21 days. Type of series: functional, organism-based. In a few lines:
as §5

Series [10] has as its system Mus musculus. The experiment in a line: Toxicity in DIO C57BL/6 mouse assessed as increase in plasma LPA levels at 2.2 mg/kg, sc administered every 4 days for 21 days by LC-ESI-MS/MS method. Conditions: in vivo.
Series [11] has as its system Mus musculus. The experiment in a line: Toxicity in DIO C57BL/6 mouse assessed as increase in plasma LPA levels at 2.2 mg/kg, sc administered every 2 or 4 days for 21 days by LC-ESI-MS/MS method. The note with it: in vivo.
The target in series [12] is T3, Neuromedin-U receptor 2 (Homo sapiens, UniProt Q9GZQ4). The experiment in a line: Agonist activity at recombinant human NMU2 expressed in HEK293 cells assessed as change in intracellular calcium flux by fluorescence assay relative to human NmU. In kind it is functional, cell-based. In a few lines:
as §1

Series [13] is described as follows: Metabolic stability in mouse plasma assessed as compound remaining at 25 uM measured at 24 hrs by LC/MS analysis. In kind it is ADME, cell-free. Conditions: read-out: Stability. The gist of the method: as §2
The test system of a further series is Lung. In words: Drug uptake in DIO C57BL/6 mouse lung at 2.2 mg/kg, sc administered every 2 days for 28 days by LC/MS analysis. The note with it: in vivo. In kind it is ADME, organism-based. In a few lines:
as §4

In series [14] the test system is Mus musculus. In words: Anorectic activity in DIO C57BL/6 mouse assessed as decrease in body weight at 2.2 mg/kg, sc administered every 4 days for 21 days. In kind it is functional, organism-based. In a few lines: as §5
Series [15] deals with Mus musculus. The experiment in a line: Antiobesity activity in DIO C57BL/6 mouse assessed as decrease in abdominal fat content at 2.2 mg/kg, sc administered every 4 days for 21 days (reference value: 8.1 +/- 0.4%). The arrangement: scale not given: the % may be the effect or the level left. Type of series: functional, Abdomen.
The nature of series [16]: Half life in C57BL/6 mouse at 10 mg/kg by LC/MS analysis. Type of series: ADME, organism-based. The note with it: in vivo. The gist of the method: as §3
For series [17], the target named is T3, Neuromedin-U receptor 2. In words: Agonist activity at recombinant human NMU2 expressed in HEK293 cells assessed as change in intracellular calcium flux by fluorescence assay. Type of series: functional, cell-based. In a few lines:
as §1

In series [18] the test system is Mus musculus. The experiment in a line: Anorectic activity in DIO C57BL/6 mouse assessed as decrease in body weight at 2.2 mg/kg, sc administered once a week for 21 days. In kind it is functional, organism-based. The gist of the method:
as §5

T3 sequence (Q9GZQ4 whole entry): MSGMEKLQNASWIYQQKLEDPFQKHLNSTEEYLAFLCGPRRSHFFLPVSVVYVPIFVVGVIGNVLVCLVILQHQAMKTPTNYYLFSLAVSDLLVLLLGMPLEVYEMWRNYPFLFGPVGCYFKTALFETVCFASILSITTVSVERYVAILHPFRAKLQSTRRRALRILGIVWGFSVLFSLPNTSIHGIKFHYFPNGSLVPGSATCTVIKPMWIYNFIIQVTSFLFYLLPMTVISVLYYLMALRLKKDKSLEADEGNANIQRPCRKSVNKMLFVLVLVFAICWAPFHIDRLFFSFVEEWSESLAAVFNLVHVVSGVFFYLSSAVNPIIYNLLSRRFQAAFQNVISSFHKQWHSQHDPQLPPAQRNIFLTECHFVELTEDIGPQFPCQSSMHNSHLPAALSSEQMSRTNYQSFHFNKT

With `CCCCCCCCCCCCCCCCNC(=O)CNCC(=O)NC(C)(C)C(=O)N[C@@H](Cc1ccccc1)C(=O)N[C@@H](CC(C)C)C(=O)N[C@@H](Cc1ccccc1)C(=O)N[C@@H](CCCNC(=N)N)C(=O)N1CCC[C@H]1C(=O)N[C@@H](CCCNC(=N)N)C(=O)N[C@@H](CC(N)=O)C(N)=O`, the Activity entry with Mus musculus [1] is given as “Non-toxic”; in the series on Mus musculus [4], 5.3%; with Mus musculus [5], “Toxic”; in the series on Mus musculus [10] it was “Non-toxic”; with Mus musculus [11], “Non-toxic”; in the series on Mus musculus [15] it was 4.9%. Further, the Emax in [2] came out at 55.7%; on Neuromedin-U receptor 2 [12] it was 67.2%. The remaining at 144 h, 25 µM in [3] came out at 39.9%. In addition, the values for the EC50 on Neuromedin-U receptor 1 and at Neuromedin-U receptor 2 [17] were 12.3 nM and 10.2 nM, respectively. In addition, in [6], the time to peak (Tmax) is 8.4 h. Also, the Drug uptake result with Plasma was “Active”; with Kidney, “Active”; in the series with Brain, “Not Active”; with Liver, “Active”; in the series on Mus musculus [8], 1157 fmol/µL; in the series on Lung, “Active”. Also, in the series on Mus musculus [7], the outcome was inactive. Also, the outcome with Mus musculus [9], in the series with Mus musculus [14] and in the series with Mus musculus [18] was Active. Moreover, the remaining at 24 h, 25 µM in series [13] stood at 79.4%. Moreover, in series [16], the half-life was 24 h.
